# The source made the active and inactive calls. No cut-off for these calls is given here.
# What was measured:
# MCF7 [1] = test: Induction of cell cycle arrest in human MCF7 cells assessed as accumulation of cells at S phase at 2.9 uM after 24 hrs by Propidium iodide staining based flow cytometric analysis (reference value: 23.75 +/- 1.87%); format: functional
# MCF7 [2] = test: Induction of vacuolization in human MCF7 cells at 8.7 uM after 24 hrs in presence of 10 uM Na+/H+ exchange inhibitor, amiloride by light microscopic analysis; format: functional, cell-based
# MCF7 [3] = test: Induction of vacuolization in human MCF7 cells assessed as increase in LAMP1 expression at 2.9 uM by Western blot analysis relative to control; format: functional
# HeLa [4] = test: Cell cycle arrest in human HeLa cells assessed as reduction in cell population at G2/M phase at 2.9 to 8.7 uM after 24 hrs by propidium iodide staining based flow cytometric analysis; format: functional
# HeLa [5] = test: Anticlonogenic activity against human HeLa cells assessed as proportion of colony forming cells at 11.6 uM incubated for 24 hrs followed by recovery period of 2 weeks by culturing cells in drug-free medium by crystal violet staining based assay relative to control; format: functional
# How it was run: (§1)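 Cells (1 × 10⁶) plated, after 24 h given fresh medium with derivative at 1, 2, 3 or 4 μg mL⁻¹ for 24 h; then trypsinized, counted, 8 × 10² replated into two plates in compound-free medium. After 2 weeks fixed with 6.0% glutaraldehyde, stained with 0.5% crystal violet; colonies of ≥50 cells counted. Mean ± SE of three experiments in duplicate.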
# HeLa [6] = test: Antiproliferative activity against human HeLa cells assessed as reduction in cell viability after 48 hrs by MTT assay; format: functional, cell-based; conditions: Homo sapiens, HeLa, 48 h
# How it was run: (§2)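 Cells seeded at 4 × 10³/well for 24 h runs and for PC-3, or 2 × 10³/well for MCF-7 and HeLa 48 h runs, and attached overnight. Medium replaced with compound-containing medium for 24 or 48 h. MTT (4 mg mL⁻¹) added for the final 3 h, formazan dissolved in DMSO, absorbance read at 570 nm (reference 660 nm). IC₅₀ calculated from at least three independent experiments in duplicate, mean ± SE.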
# PC-3 [7] = test: Antiproliferative activity against human PC3 cells assessed as reduction in cell viability after 48 hrs by MTT assay; format: functional, cell-based; conditions: PC-3, 48 h; how it was run: as §2
# HeLa [8] = test: Induction of cell cycle arrest in human HeLa cells assessed as accumulation of cells at G0/G1 phase 2.9 to 8.7 uM after 24 hrs by propidium iodide staining based flow cytometric analysis (reference value: 44%); format: functional
# [9] = Cytotoxicity against human HDFa cells assessed as reduction in cell viability after 48 hrs by MTT assay; format: cell-based; how it was run: as §2
# MCF7 [10] = test: Induction of cell cycle arrest in human MCF7 cells assessed as accumulation of cells at G2/M phase at 2.9 uM after 24 hrs by Propidium iodide staining based flow cytometric analysis (reference value: 27 +/- 2.97%); format: functional
# MCF7 [11] = test: Induction of vacuolization in human MCF7 cells at 8.7 uM after 24 hrs in presence of 50 uM dynamin inhibitor, dynasore by light microscopic analysis; format: functional, cell-based
# MCF7 [12] = test: Induction of apoptosis in human MCF7 cells assessed as reduction in Bcl-2 expression at 8.7 uM after 24 hrs by immunoblot analysis relative to control; format: functional
# How it was run: (§3)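 Proteins run on SDS-PAGE, transferred to PVDF, blocked in 5% milk/PBS, primary antibody overnight at 4 °C (cleaved PARP, Bax, Bcl-2), secondary 1 h at room temperature. Reprobed for β-actin; densitometry corrected for loading.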
# MCF7 [13] = test: Anticlonogenic activity against human MCF7 cells assessed as proportion of colony forming cells at 11.6 uM incubated for 24 hrs followed by recovery period of 2 weeks by culturing cells in drug-free medium by crystal violet staining based assay relative to control; format: functional; how it was run: as §1
# MCF7 [14] = test: Induction of apoptosis in human MCF7 cells assessed as increase in cleaved PARP level at 2.9 uM after 24 hrs by immunoblot analysis relative to control; format: functional; how it was run: as §3
# HeLa [15] = test: Cell cycle arrest in human HeLa cells assessed as reduction in cell population at S phase at 2.9 to 8.7 uM after 24 hrs by propidium iodide staining based flow cytometric analysis; format: functional
# HeLa [16] = test: Anticlonogenic activity against human HeLa cells assessed as reduction in colony formation at 2.9 to 11.6 uM incubated for 24 hrs followed by recovery period of 2 weeks by culturing cells in drug-free medium by crystal violet staining based assay; format: functional, cell-based; how it was run: as §1
# MCF7 [17] = test: Induction of vacuolization in human MCF7 cells at 8.7 uM after 24 hrs in presence of 0.5 uM actin dynamics inhibitor, cytochalasin-D by light microscopic analysis; format: functional, cell-based
# PC-3 [18] = test: Anticlonogenic activity against human PC3 cells assessed as proportion of colony forming cells at 11.6 uM incubated for 24 hrs followed by recovery period of 2 weeks by culturing cells in drug-free medium by crystal violet staining based assay relative to control; format: functional; how it was run: as §1
# MCF7 [19] = test: Induction of cell cycle arrest in human MCF7 cells assessed as accumulation of cells at G0/G1 phase at 2.9 uM after 24 hrs by Propidium iodide staining based flow cytometric analysis (reference value: 47.8 +/- 0.42%); format: functional
# HeLa [20] = test: Antiproliferative activity against human HeLa cells assessed as reduction in cell viability after 24 hrs by MTT assay; format: functional, cell-based; how it was run: as §2
# MCF7 [21] = test: Antiproliferative activity against human MCF7 cells assessed as reduction in cell viability at 8.7 uM after 24 hrs in presence of 0.5 uM actin dynamics inhibitor, cytochalasin-D by MTT assay; format: functional, cell-based
# [22] = Cytotoxicity against human HDFa cells assessed as reduction in cell viability after 24 hrs by MTT assay; format: cell-based; how it was run: as §2
# MCF7 [23] = test: Antiproliferative activity against human MCF7 cells assessed as reduction in cell viability at 8.7 uM after 24 hrs in presence of 10 uM Na+/H+ exchange inhibitor, amiloride by MTT assay; format: functional, cell-based
# MCF7 [24] = test: Induction of apoptosis in human MCF7 cells assessed as increase in Bax level at 8.7 uM after 24 hrs by immunoblot analysis relative to control; format: functional; how it was run: as §3
# PC-3 [25] = test: Antiproliferative activity against human PC3 cells assessed as reduction in cell viability after 24 hrs by MTT assay; format: functional, cell-based; conditions: PC-3, 24 h; how it was run: as §2
# MCF7 [26] = test: Antiproliferative activity against human MCF7 cells assessed as reduction in cell viability after 48 hrs by MTT assay; format: functional, cell-based; conditions: Homo sapiens, MCF7, 48 h; how it was run: as §2
# MCF7 [27] = test: Induction of apoptosis in human MCF7 cells assessed as reduction in Bcl-2 expression at 2.9 uM after 24 hrs by immunoblot analysis relative to control; format: functional; how it was run: as §3
# MCF7 [28] = test: Antiproliferative activity against human MCF7 cells assessed as reduction in cell viability after 24 hrs by MTT assay; format: functional, cell-based; conditions: MCF7, 24 h; how it was run: as §2
# PC-3 [29] = test: Anticlonogenic activity against human PC3 cells assessed as reduction in colony formation at 2.9 to 11.6 uM incubated for 24 hrs followed by recovery period of 2 weeks by culturing cells in drug-free medium by crystal violet staining based assay; format: functional, cell-based; how it was run: as §1
# MCF7 [30] = test: Induction of cytoplasmic vacuolization in human MCF7 cells at 8.7 uM after 24 to 48 hrs by TEM analysis; format: functional, cell-based
# How it was run: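 MCF-7 cells (2 × 10⁵) attached overnight, then exposed to 8.7 μM derivative or DMSO for 24 or 48 h at 37 °C. Fixed in ice-cold 2.5% fixative; ultrathin 45 nm sections stained with uranyl acetate and lead citrate, imaged by TEM at 1650×.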
SMILES,Activity (MCF7 [1]) [%],Activity (MCF7 [2]),fold change (FC) (MCF7 [3]),Activity (HeLa [4]),Activity (HeLa [5]) [%],IC50 (HeLa [6]) [nM],IC50 (PC-3 [7]) [nM],Activity (HeLa [8]),IC50 [9] [nM],Activity (MCF7 [10]) [%],Activity (MCF7 [11]),fold change (FC) (MCF7 [12]),Activity (MCF7 [13]) [%],fold change (FC) (MCF7 [14]),Activity (HeLa [15]),inhibition (HeLa [16]),Activity (MCF7 [17]),Activity (PC-3 [18]) [%],Activity (MCF7 [19]) [%],IC50 (HeLa [20]) [nM],also measured
CC(=O)c1c(O)c(C)c(O)c2c1OC1=Cc3onc(C)c3C(=O)[C@]12C,11.15,Active,5.3,Active,<50,1000,3100,51 - 65%,3000,16.4,inactive,0.2,<50,4.4,Active,Active,Active,<50,70.25,1000,inhibition (MCF7 [21]): Active; IC50 [22]: 9200 nM; inhibition (MCF7 [23]): Active; fold change (FC) (MCF7 [24]): 2.1; IC50 (PC-3 [25]): 3200 nM; IC50 (MCF7 [26]): 2500 nM; fold change (FC) (MCF7 [27]): 0.5; IC50 (MCF7 [28]): 3200 nM; inhibition (PC-3 [29]): Active; Activity (MCF7 [30]): Active
CC(=O)c1c(O)c(C)c(O)c2c1OC1=Cc3onc(C)c3C(=O)C12C (racemic),10.1,Active,1.3,Active,<50,1000,2800,51 - 65%,5900,16.2,inactive,0.3,<50,3.6,Active,Active,Active,<50,71.85,1000,inhibition (MCF7 [21]): Active; IC50 [22]: > 10000 nM; inhibition (MCF7 [23]): Active; fold change (FC) (MCF7 [24]): 1.1; IC50 (PC-3 [25]): 3400 nM; IC50 (MCF7 [26]): 2900 nM; fold change (FC) (MCF7 [27]): 0.6; IC50 (MCF7 [28]): 3100 nM; inhibition (PC-3 [29]): Active; Activity (MCF7 [30]): Active
